From ChEMBL document CHEMBL1240365, “Effects of ceftobiprole and oxacillin on mecA expression in methicillin-resistant Staphylococcus aureus clinical isolates” (2010)
≈ marks a conversion by molar mass, not a printed value.

What was measured:
Assay type in all cases: functional
Staphylococcus aureus [1] = test: Antibacterial activity against beta-lactamase positive SCCmec type 3 methicillin-resistant Staphylococcus aureus isolate 12597 by broth microdilution method
Summary of the method: (§1)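 MIC by broth microdilution in cation-adjusted Mueller-Hinton broth per CLSI recommendations. The isolates were mecA-positive MRSA, SCCmec-typed mainly by multiplex PCR. Every isolate was beta-lactamase positive by whole-cell nitrocefin hydrolysis.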

Staphylococcus aureus [2] = test: Induction of mecA gene expression in beta-lactamase positive SCCmec type 2 methicillin-resistant Staphylococcus aureus isolate 15855 at MIC after 1 hr by multiplex PCR method
Staphylococcus aureus [3] = test: Induction of mecA gene expression in beta-lactamase positive SCCmec type 3 methicillin-resistant Staphylococcus aureus isolate 12597 at MIC after 1 hr by multiplex PCR method
Staphylococcus aureus [4] = test: Induction of mecA gene expression in beta-lactamase positive SCCmec type 5 methicillin-resistant Staphylococcus aureus isolate 12868 at MIC after 1 hr by multiplex PCR method
Staphylococcus aureus [5] = test: Induction of mecA gene expression in beta-lactamase positive SCCmec type 4a methicillin-resistant Staphylococcus aureus isolate 14154 at MIC after 1 hr by multiplex PCR method
Staphylococcus aureus [6] = test: Induction of mecA gene expression in beta-lactamase positive SCCmec type 1 methicillin-resistant Staphylococcus aureus isolate 12192 at MIC after 1 hr by multiplex PCR method
Staphylococcus aureus [7] = test: Induction of mecA gene expression in beta-lactamase positive SCCmec type 1 methicillin-resistant Staphylococcus aureus isolate 12575 at MIC after 1 hr by multiplex PCR method
Staphylococcus aureus [8] = test: Induction of mecA gene expression in beta-lactamase positive SCCmec type 2 methicillin-resistant Staphylococcus aureus isolate 17256 at MIC after 1 hr by multiplex PCR method
Staphylococcus aureus [9] = test: Induction of mecA gene expression in beta-lactamase positive SCCmec type 4a methicillin-resistant Staphylococcus aureus isolate 14145 at MIC after 1 hr by multiplex PCR method
Staphylococcus aureus [10] = test: Antibacterial activity against beta-lactamase positive SCCmec type 1 methicillin-resistant Staphylococcus aureus isolate 12192 by broth microdilution method; summary of the method: as §1
Staphylococcus aureus [11] = test: Antibacterial activity against beta-lactamase positive SCCmec type 4a methicillin-resistant Staphylococcus aureus isolate 12639 by broth microdilution method; summary of the method: as §1
Staphylococcus aureus [12] = test: Antibacterial activity against beta-lactamase positive SCCmec type 1 methicillin-resistant Staphylococcus aureus isolate 11631 by broth microdilution method; summary of the method: as §1
Staphylococcus aureus [13] = test: Induction of mecA gene expression in beta-lactamase positive SCCmec type 4a methicillin-resistant Staphylococcus aureus isolate 12639 at MIC after 1 hr by multiplex PCR method
Staphylococcus aureus [14] = test: Antibacterial activity against beta-lactamase positive SCCmec type 1 methicillin-resistant Staphylococcus aureus isolate 12575 by broth microdilution method; summary of the method: as §1
Staphylococcus aureus [15] = test: Induction of mecA gene expression in beta-lactamase positive SCCmec type 2 methicillin-resistant Staphylococcus aureus isolate 11218 at MIC after 1 hr by multiplex PCR method
Staphylococcus aureus [16] = test: Antibacterial activity against beta-lactamase positive SCCmec type nontypeable methicillin-resistant Staphylococcus aureus isolate 17329 by broth microdilution method; summary of the method: as §1
Staphylococcus aureus [17] = test: Induction of mecA gene expression in beta-lactamase positive SCCmec type 3 methicillin-resistant Staphylococcus aureus isolate 12662 at MIC after 1 hr by multiplex PCR method
Staphylococcus aureus [18] = test: Induction of mecA gene expression in beta-lactamase positive SCCmec type 2 methicillin-resistant Staphylococcus aureus isolate 17357 at MIC after 1 hr by multiplex PCR method
Staphylococcus aureus [19] = test: Antibacterial activity against beta-lactamase positive SCCmec type 2 methicillin-resistant Staphylococcus aureus isolate 17256 by broth microdilution method; summary of the method: as §1
Staphylococcus aureus [20] = test: Antibacterial activity against beta-lactamase positive SCCmec type 2 methicillin-resistant Staphylococcus aureus isolate 15855 by broth microdilution method; summary of the method: as §1
Staphylococcus aureus [21] = test: Induction of mecA gene expression in beta-lactamase positive SCCmec type 3 methicillin-resistant Staphylococcus aureus isolate 14567 at MIC after 1 hr by multiplex PCR method
Staphylococcus aureus [22] = test: Antibacterial activity against beta-lactamase positive SCCmec type 3 methicillin-resistant Staphylococcus aureus isolate 12662 by broth microdilution method; summary of the method: as §1
Staphylococcus aureus [23] = test: Antibacterial activity against beta-lactamase positive SCCmec type 3 methicillin-resistant Staphylococcus aureus isolate 14567 by broth microdilution method; summary of the method: as §1
Staphylococcus aureus [24] = test: Induction of mecA gene expression in beta-lactamase positive SCCmec type 4a methicillin-resistant Staphylococcus aureus isolate 11617 at MIC after 1 hr by multiplex PCR method
Staphylococcus aureus [25] = test: Antibacterial activity against beta-lactamase positive SCCmec type 4a methicillin-resistant Staphylococcus aureus isolate 14145 by broth microdilution method; summary of the method: as §1
Staphylococcus aureus [26] = test: Antibacterial activity against beta-lactamase positive SCCmec type 3 methicillin-resistant Staphylococcus aureus isolate 12617 by broth microdilution method; summary of the method: as §1
Staphylococcus aureus [27] = test: Antibacterial activity against beta-lactamase positive SCCmec type 4a methicillin-resistant Staphylococcus aureus isolate 11617 by broth microdilution method; summary of the method: as §1
Staphylococcus aureus [28] = test: Antibacterial activity against beta-lactamase positive SCCmec type 2 methicillin-resistant Staphylococcus aureus isolate 11218 by broth microdilution method; summary of the method: as §1
Staphylococcus aureus [29] = test: Antibacterial activity against beta-lactamase positive SCCmec type 4a methicillin-resistant Staphylococcus aureus isolate 14154 by broth microdilution method; summary of the method: as §1
Staphylococcus aureus [30] = test: Induction of mecA gene expression in beta-lactamase positive SCCmec type 2 methicillin-resistant Staphylococcus aureus isolate 11521 at MIC after 1 hr by multiplex PCR method
Staphylococcus aureus [31] = test: Antibacterial activity against beta-lactamase positive SCCmec type 5 methicillin-resistant Staphylococcus aureus isolate 12868 by broth microdilution method; summary of the method: as §1
Staphylococcus aureus [32] = test: Antibacterial activity against beta-lactamase positive SCCmec type 2 methicillin-resistant Staphylococcus aureus isolate 11521 by broth microdilution method; summary of the method: as §1
Staphylococcus aureus [33] = test: Antibacterial activity against beta-lactamase positive SCCmec type 2 methicillin-resistant Staphylococcus aureus isolate 17357 by broth microdilution method; summary of the method: as §1
Staphylococcus aureus [34] = test: Induction of mecA gene expression in beta-lactamase positive SCCmec type 1 methicillin-resistant Staphylococcus aureus isolate 11631 at MIC after 1 hr by multiplex PCR method
Staphylococcus aureus [35] = test: Induction of mecA gene expression in beta-lactamase positive SCCmec type 3 methicillin-resistant Staphylococcus aureus isolate 12617 at MIC after 1 hr by multiplex PCR method
Staphylococcus aureus [36] = test: Induction of mecA gene expression in beta-lactamase positive SCCmec type nontypeable methicillin-resistant Staphylococcus aureus isolate 17329 at MIC after 1 hr by multiplex PCR method

SMILES	MIC (Staphylococcus aureus [1]) [µg/mL]	fold change (FC) (Staphylococcus aureus [2])	fold change (FC) (Staphylococcus aureus [3])	fold change (FC) (Staphylococcus aureus [4])	fold change (FC) (Staphylococcus aureus [5])	fold change (FC) (Staphylococcus aureus [6])	fold change (FC) (Staphylococcus aureus [7])	fold change (FC) (Staphylococcus aureus [8])	fold change (FC) (Staphylococcus aureus [9])	MIC (Staphylococcus aureus [10]) [µg/mL]	MIC (Staphylococcus aureus [11]) [µg/mL]	MIC (Staphylococcus aureus [12]) [µg/mL]	fold change (FC) (Staphylococcus aureus [13])	MIC (Staphylococcus aureus [14]) [µg/mL]	fold change (FC) (Staphylococcus aureus [15])	MIC (Staphylococcus aureus [16]) [µg/mL]	fold change (FC) (Staphylococcus aureus [17])	fold change (FC) (Staphylococcus aureus [18])	MIC (Staphylococcus aureus [19]) [µg/mL]	MIC (Staphylococcus aureus [20]) [µg/mL]	other results
Cc1onc(-c2ccccc2)c1C(=O)N[C@@H]1C(=O)N2[C@@H]1SC(C)(C)[C@@H]2C(=O)O [OXACILLIN]	> 256	25	31	2	6	41	69	4	5	> 256	64 (≈ 159 µM)	> 256	2	> 256	3	256 (≈ 638 µM)	18	15	256 (≈ 638 µM)	256 (≈ 638 µM)	fold change (FC) (Staphylococcus aureus [21]): 27; MIC (Staphylococcus aureus [22]): 256 µg/mL (≈ 638 µM); MIC (Staphylococcus aureus [23]): 256 µg/mL (≈ 638 µM); fold change (FC) (Staphylococcus aureus [24]): 5; MIC (Staphylococcus aureus [25]): 16 µg/mL (≈ 39.9 µM); MIC (Staphylococcus aureus [26]): > 256 µg/mL; MIC (Staphylococcus aureus [27]): 8 µg/mL (≈ 19.9 µM); MIC (Staphylococcus aureus [28]): 32 µg/mL (≈ 79.7 µM); MIC (Staphylococcus aureus [29]): 16 µg/mL (≈ 39.9 µM); fold change (FC) (Staphylococcus aureus [30]): 13; MIC (Staphylococcus aureus [31]): 4 µg/mL (≈ 9.96 µM); MIC (Staphylococcus aureus [32]): 256 µg/mL (≈ 638 µM); MIC (Staphylococcus aureus [33]): > 256 µg/mL; fold change (FC) (Staphylococcus aureus [34]): 66; fold change (FC) (Staphylococcus aureus [35]): 50; fold change (FC) (Staphylococcus aureus [36]): 50
Nc1nc(/C(=N/O)C(=O)N[C@@H]2C(=O)N3C(C(=O)O)=C(/C=C4\CCN([C@@H]5CCNC5)C4=O)CS[C@H]23)ns1 [CEFTOBIPROLE]	2 (≈ 3.74 µM)	57	24	20	20	53	52	3	14	2 (≈ 3.74 µM)	0.5 (≈ 0.935 µM)	2 (≈ 3.74 µM)	5	2 (≈ 3.74 µM)	3	4 (≈ 7.48 µM)	22	3	4 (≈ 7.48 µM)	1 (≈ 1.87 µM)	fold change (FC) (Staphylococcus aureus [21]): 27; MIC (Staphylococcus aureus [22]): 0.5 µg/mL (≈ 0.935 µM); MIC (Staphylococcus aureus [23]): 2 µg/mL (≈ 3.74 µM); fold change (FC) (Staphylococcus aureus [24]): 30; MIC (Staphylococcus aureus [25]): 1 µg/mL (≈ 1.87 µM); MIC (Staphylococcus aureus [26]): 2 µg/mL (≈ 3.74 µM); MIC (Staphylococcus aureus [27]): 0.5 µg/mL (≈ 0.935 µM); MIC (Staphylococcus aureus [28]): 0.5 µg/mL (≈ 0.935 µM); MIC (Staphylococcus aureus [29]): 1 µg/mL (≈ 1.87 µM); fold change (FC) (Staphylococcus aureus [30]): 49; MIC (Staphylococcus aureus [31]): 0.5 µg/mL (≈ 0.935 µM); MIC (Staphylococcus aureus [32]): 0.5 µg/mL (≈ 0.935 µM); MIC (Staphylococcus aureus [33]): 4 µg/mL (≈ 7.48 µM); fold change (FC) (Staphylococcus aureus [34]): 65; fold change (FC) (Staphylococcus aureus [35]): 38; fold change (FC) (Staphylococcus aureus [36]): 4
